In brackets after ≈: the same amount, converted by molar mass.
Key:
Assay type in all cases: functional
[1] = Antifungal activity against Fusarium thapsinum by microdilution method; settings: Gibberella thapsina
How it was run: (§1)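 Clinical isolates grown on potato dextrose agar for 7 days at 25°C. Susceptibility tested by modified NCCLS (2002) broth microdilution reference method for filamentous fungi. Final inoculum 4 × 10^3 to 5 × 10^4 conidia/ml. Final drug ranges: 64–0.12 μg/ml for fluconazole and flucytosine, 128–0.25 μg/ml for micafungin, 16–0.03 μg/ml for the other azoles, amphotericin B and terbinafine.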

[2] = tested on: Fusarium verticillioides; assay: Antifungal activity against Fusarium moniliforme clade 3 by microdilution method; how it was run: as §1
[3] = tested on: Fusarium verticillioides; assay: Antifungal activity against Fusarium moniliforme clade 1 by microdilution method; how it was run: as §1
[4] = tested on: Fusarium verticillioides; assay: Antifungal activity against Fusarium moniliforme clade 2 by microdilution method; how it was run: as §1

Row | SMILES | MIC [1] [mg/L] | MIC [2] [mg/L] | MIC [3] [mg/L] | MIC [4] [mg/L]
1 | C[C@@H](n1cnc2cc(Cl)ccc2c1=O)[C@](O)(Cn1cncn1)c1ccc(F)cc1F [ALBACONAZOLE] | 18.4 (≈ 42.6 µM) | 5.66 (≈ 13.1 µM) | 3.03 (≈ 7.02 µM) | 3.56 (≈ 8.24 µM)
2 | C[C@@H]1[C@H](O)[C@@H](C)/C=C/C=C/C=C/C=C/C=C/C=C/C=C/[C@H](O[C@@H]2O[C@H](C)[C@@H](O)[C@H](N)[C@@H]2O)C[C@@H]2O[C@](O)(C[C@@H](O)C[C@@H](O)[C@H](O)CC[C@@H](O)C[C@@H](O)CC(=O)O[C@H]1C)C[C@H](O)[C@H]2C(=O)O [AMPHOTERICIN B] | 2.64 (≈ 2.86 µM) | 2 (≈ 2.16 µM) | 2.41 (≈ 2.61 µM) | 2.24 (≈ 2.42 µM)
3 | CCC(C)n1ncn(-c2ccc(N3CCN(c4ccc(OCC5COC(Cn6cncn6)(c6ccc(Cl)cc6Cl)O5)cc4)CC3)cc2)c1=O (configuration not stated) [ITRACONAZOLE] | > 16 | > 16 | 12.7 (≈ 18 µM) | > 16
4 | CC(=O)N1CCN(c2ccc(OCC3COC(Cn4ccnc4)(c4ccc(Cl)cc4Cl)O3)cc2)CC1 (configuration not stated) [KETOCONAZOLE] | > 16 | 8 (≈ 15.1 µM) | 2 (≈ 3.76 µM) | 8 (≈ 15.1 µM)
5 | CC[C@@H]([C@H](C)O)n1ncn(-c2ccc(N3CCN(c4ccc(OC[C@@H]5CO[C@@](Cn6cncn6)(c6ccc(F)cc6F)C5)cc4)CC3)cc2)c1=O [POSACONAZOLE] | > 16 | 1 (≈ 1.43 µM) | 0.79 (≈ 1.13 µM) | 0.89 (≈ 1.27 µM)
6 | C[C@@H](c1nc(-c2ccc(C#N)cc2)cs1)[C@](O)(Cn1cncn1)c1ccc(F)cc1F [RAVUCONAZOLE] | 18.4 (≈ 42 µM) | 4 (≈ 9.14 µM) | 1.45 (≈ 3.31 µM) | 2.24 (≈ 5.12 µM)
7 | CN(C/C=C/C#CC(C)(C)C)Cc1cccc2ccccc12 [TERBINAFINE] | 0.44 (≈ 1.51 µM) | 0.25 (≈ 0.858 µM) | 0.21 (≈ 0.721 µM) | 0.31 (≈ 1.06 µM)
8 | C[C@@H](c1ncncc1F)[C@](O)(Cn1cncn1)c1ccc(F)cc1F [VORICONAZOLE] | 2.64 (≈ 7.56 µM) | 2 (≈ 5.73 µM) | 2 (≈ 5.73 µM) | 2.83 (≈ 8.1 µM)

— ChEMBL document CHEMBL1255365, “In vitro antifungal susceptibility and molecular characterization of clinical isolates of Fusarium verticillioides (F. moniliforme) and Fusarium thapsinum” (2008)
